Shown are actives, neighbours in structure and some others; about 2.2% of the full set was active somewhere.
HNF4A DNA FP = change in binding of human HNF4 alpha to DNA | P41235 | HNF4a-FITC DNA binding, fluorescence polarization, 1 h | activity change, % at 10 µM | 0.3% of 360,000 active; in the data active = activity change above about 30%, passing the limit was not always enough
Target sequence (P41235 whole entry, looked up): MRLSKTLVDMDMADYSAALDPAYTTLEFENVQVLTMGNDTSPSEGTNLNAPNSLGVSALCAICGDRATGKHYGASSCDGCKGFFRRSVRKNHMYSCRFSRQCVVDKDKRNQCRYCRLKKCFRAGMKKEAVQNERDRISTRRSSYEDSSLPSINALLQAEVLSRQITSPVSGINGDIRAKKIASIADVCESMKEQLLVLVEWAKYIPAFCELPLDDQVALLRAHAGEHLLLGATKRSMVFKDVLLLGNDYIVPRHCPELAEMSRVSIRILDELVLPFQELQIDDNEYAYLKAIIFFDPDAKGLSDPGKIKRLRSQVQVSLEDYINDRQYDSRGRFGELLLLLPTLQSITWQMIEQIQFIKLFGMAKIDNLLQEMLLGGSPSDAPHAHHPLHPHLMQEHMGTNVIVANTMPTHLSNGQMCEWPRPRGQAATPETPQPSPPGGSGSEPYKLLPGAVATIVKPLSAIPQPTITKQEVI
Myeloid diff MLP = promotes myeloid progenitor differentiation. AID 624256. ER-HoxA9 myeloid progenitors, lysozyme-GFP differentiation, flow cytometry. 1% of 360,000 active. calls only at 10 µM;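 active = normalized GFP-positive differentiation at or above the plate's own cutoff, the solvent-only control mean plus 3 SD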;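 note: cells exposed to compound for four days before flow analysis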
CSN deneddyl inh = inhibitors of human CSN-mediated cullin deneddylation; Q92905; Purified CSN, SCF-Nedd8-OG deneddylation, fluorescence polarization; inhibition, % at 12.5 µM; 0.38% of 360,000 active;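 active = pattern-corrected inhibition above about 35%, with an unprinted fluorescence ratio check between 0.5 and 1.5, limit read from the data, passing the limit was not always enough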;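 note: 0% = enzyme with substrate and 100% = substrate without enzyme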
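Assay system: HEK293T-derived human Csn5 enzyme; quantity: 0.24 nM enzyme; medium: Tris/NaCl/DTT buffer, pH 7.5; also added: substrate SCFSkp2-Nedd8OG, 10 nM; doses: 12.5 µM compound; schedule: 90 min reaction at room temperature; signal: FP; read-out: % inhibition of substrate cleavage by Csn5; benchmarks: substrate-only high control, full reaction low control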
Exocytosis inh = blocks lytic granule exocytosis; TALL-104 LAMP-1 surface exposure, flow cytometry; cells stimulated with thapsigargin and PMA; inhibition, % at 10 µM; 0.66% of 360,000 active;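 active = inhibition above about 55%, limit read from the data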
Myeloid diff = myeloid differentiation induction; 2% of 2,300 active; ER-HoxA9 myeloid progenitors, GFP/Mac1 double-positive flow; shares compounds with Myeloid diff MLP; calls only;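 active = share of green or green-and-red cells above 9 and 9% in run 1 or 4 and 3% in run 2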
GFP autofluor = counter-screen for myeloid differentiation promoters: compound fluorescence; 7.4% of 2,300 active; AID 651707; ER-HoxA9 myeloid progenitors, no estrogen, GFP autofluorescence flow cytometry; vehicle wells 0%, positive control 100%; fluorescence response, % (test concentration not listed); shares compounds with Myeloid diff MLP;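 active = over 5% cells positive for green fluorescent reporter, or over 2% positive for both it and APC stain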;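 note: range taken on the double positive population between DMSO and positive control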
* hit, by the source's call; i = inactive; ? = inconclusive; . = not tested or not shown; + = active, no number.

SMILES | HNF4A DNA FP | Myeloid diff MLP | CSN deneddyl inh | Exocytosis inh | Myeloid diff | GFP autofluor
COC(=O)c1cc(S(=O)(=O)Nc2cc(OC)cc(OC)c2)c[nH]1 | 0 | i | -1 | -2 | . | .
CC(=O)OCCN(Cc1ccccc1)Cc1ccc2c(c1)OCO2 | -1 | i | -9 | 0 | . | .
CC(=O)Oc1ccc(/C=C2/SC(=S)N(Cc3ccccc3)C2=O)cc1 | 50* | + | 13 | ? | i | 38*
Cc1nc(NC(=O)c2ccc(Br)s2)sc1C(=O)N(C)C | -1 | i | -4 | -1 | i | 0
N#CCCCC1(CCCC#N)OCCO1 | -1 | i | -3 | 0 | . | .
Cc1cc(C)c(S(=O)(=O)N2CCN(C(=O)c3ccc4c(c3)OCO4)CC2)c(C)c1 | 1 | i | -5 | -4 | . | .
CC1Nc2ncnc(N3CCOCC3)c2N(Cc2ccccc2)C1=O (centres undefined) | -1 | i | 2 | -3 | i | 0
CCCNC(=S)N1CCN(c2nc(C)nc3sc4c(c23)CCCC4)CC1 | 0 | i | -8 | 1 | . | .
O=C(Nc1ccccc1-c1nc2ccccc2s1)c1cccnc1Cl | 3 | i | 4 | 1 | . | .
CC(C)Cn1c(N)c(C(=O)COC(=O)c2cnc(Cl)c(Cl)c2)c(=O)n(C)c1=O | -11 | i | 2 | 3 | . | .
C/C(=N\NC(=O)c1cccc(O)c1)c1ccc(NC(=O)Cc2ccccc2)cc1 | -2 | i | 1 | -2 | . | .
CCOc1ccc(N(Cc2cc3cc(OC)ccc3[nH]c2=O)C(=O)C2CCCO2)cc1 (centres undefined) | 0 | + | 8 | 0 | i | 0
O=C(Cc1cn2ccsc2n1)NCCc1ccc(F)cc1 | -1 | i | 4 | -1 | i | 0
COc1ccccc1-n1cnc2cc(NC(=O)c3ccco3)ccc21 | -1 | + | 2 | 4 | i | 0
COc1cc(CNCc2ccc(Br)cc2)cc(OC)c1 | 1 | i | 3 | -5 | . | .
CC1(C)OC(=O)N(CCc2ccccc2)C1(C)O (centres undefined) | 1 | i | 5 | -1 | i | 0
CCOc1ccc(CC(=O)Nc2ccc(S(=O)(=O)N3CCCC3)cc2)cc1 | 2 | i | 1 | 0 | . | .
Cc1cc(NC(=O)c2ccccc2)ccc1NC(=O)Cc1ccccc1 | -2 | i | 2 | -1 | . | .
CCOC(=O)Cc1csc(NC(=O)c2sc3nc4ccc(CC)cc4cc3c2N)n1 | 34 | i | 5 | 14 | i | 3
COc1ccc(-n2c(N)c(C(=O)NCc3ccco3)c3nc4ccccc4nc32)c(OC)c1 | 3 | + | 25 | 5 | i | 4
COC(=O)c1ccccc1NC(=O)C1CC=CCC1C(=O)O (centres undefined) | 1 | i | 3 | -1 | i | 0
O=C1CN(C(=O)COC(=O)CCSc2ccccc2Cl)c2ccccc2N1 | 0 | + | -2 | -3 | i | 0
CC1Cc2ccccc2N1C(=O)Cn1nnc(-c2ccccc2NC(=O)C2CCC2)n1 (centres undefined) | 1 | i | 2 | 16 | i | 1
Cc1ccc(NC(=O)CCCN2C(=O)NC(C)(C)C2=O)cc1 | 1 | i | -1 | -2 | . | .
COc1cccc(NC(=O)CSc2nnc(-c3ccco3)c(-c3ccco3)n2)c1 | -35 | + | 39 | -14 | i | 0
SMILES | HNF4A DNA FP | Myeloid diff MLP | CSN deneddyl inh | Exocytosis inh | Myeloid diff | GFP autofluor
O=C(O)/C=C/C(=O)Nc1ccc(S(=O)(=O)Nc2nccs2)cc1 | 3 | i | -4 | -2 | . | .
O=c1c(/C=N/Nc2ccccc2)c(Sc2nnnn2-c2ccccc2)nc2ccccn12 | -7 | i | 45 | 2 | . | .
Cc1ccc(C2C(C#N)=C(N)SC(N)=C2C#N)cc1 | 120 | i | 46 | 1 | . | .
CCOc1cc(C)cc2oc(=O)cc(-c3ccccc3)c12 | 2 | i | -2 | 24 | . | .
COc1ccccc1CNC(=O)c1ccc(S(=O)(=O)N(C)C)cc1 | 0 | i | 0 | -2 | i | 0
CCOC(=O)C1CCCN(C(=O)c2ccc3c(c2)OCO3)C1 (centres undefined) | -3 | i | 5 | 0 | . | .
CC(C)OCCCNC(=O)c1cn(C)c2ccc(S(=O)(=O)N(C)C3CCCCC3)cc2c1=O | 5 | i | 1 | 6 | . | .
CC(=O)NS(=O)(=O)c1ccc(NC(=O)c2cccc3ccccc23)cc1 | -2 | i | 1 | -6 | . | .

Screening data deposited in PubChem by several laboratories.
